Measurements from ChEMBL document CHEMBL3352374, “Discovery of novel Bcr-Abl inhibitors targeting myristoyl pocket and ATP site” (Bioorg Med Chem, 2014).

Tests used:
Bcr/Abl fusion protein = Bcr/Abl fusion protein (Homo sapiens, UniProt P00519); experiment: Inhibition of BCR/ABL (unknown origin) after 40 mins by ADP-Glo kinase assay; assay type: protein assay
K562 = experiment: Antiproliferative activity against Bcr/Abl positive human K562 cells after 48 hrs by MTT method; assay type: functional, cell-based; settings: K562, 48 h
Procedure, shortened: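 Bcr–Abl positive K562 cells in exponential growth plated at 1 × 10⁴ cells/well and incubated 24 h at 37 °C. Compounds then added at various concentrations for 48 h. MTT (5 mg/mL) added for 4 h at 37 °C, supernatant discarded, formazan dissolved in DMSO. Absorbance read at 570 nm.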

Sequence of Bcr/Abl fusion protein (P00519 whole entry, the tested form may be a part): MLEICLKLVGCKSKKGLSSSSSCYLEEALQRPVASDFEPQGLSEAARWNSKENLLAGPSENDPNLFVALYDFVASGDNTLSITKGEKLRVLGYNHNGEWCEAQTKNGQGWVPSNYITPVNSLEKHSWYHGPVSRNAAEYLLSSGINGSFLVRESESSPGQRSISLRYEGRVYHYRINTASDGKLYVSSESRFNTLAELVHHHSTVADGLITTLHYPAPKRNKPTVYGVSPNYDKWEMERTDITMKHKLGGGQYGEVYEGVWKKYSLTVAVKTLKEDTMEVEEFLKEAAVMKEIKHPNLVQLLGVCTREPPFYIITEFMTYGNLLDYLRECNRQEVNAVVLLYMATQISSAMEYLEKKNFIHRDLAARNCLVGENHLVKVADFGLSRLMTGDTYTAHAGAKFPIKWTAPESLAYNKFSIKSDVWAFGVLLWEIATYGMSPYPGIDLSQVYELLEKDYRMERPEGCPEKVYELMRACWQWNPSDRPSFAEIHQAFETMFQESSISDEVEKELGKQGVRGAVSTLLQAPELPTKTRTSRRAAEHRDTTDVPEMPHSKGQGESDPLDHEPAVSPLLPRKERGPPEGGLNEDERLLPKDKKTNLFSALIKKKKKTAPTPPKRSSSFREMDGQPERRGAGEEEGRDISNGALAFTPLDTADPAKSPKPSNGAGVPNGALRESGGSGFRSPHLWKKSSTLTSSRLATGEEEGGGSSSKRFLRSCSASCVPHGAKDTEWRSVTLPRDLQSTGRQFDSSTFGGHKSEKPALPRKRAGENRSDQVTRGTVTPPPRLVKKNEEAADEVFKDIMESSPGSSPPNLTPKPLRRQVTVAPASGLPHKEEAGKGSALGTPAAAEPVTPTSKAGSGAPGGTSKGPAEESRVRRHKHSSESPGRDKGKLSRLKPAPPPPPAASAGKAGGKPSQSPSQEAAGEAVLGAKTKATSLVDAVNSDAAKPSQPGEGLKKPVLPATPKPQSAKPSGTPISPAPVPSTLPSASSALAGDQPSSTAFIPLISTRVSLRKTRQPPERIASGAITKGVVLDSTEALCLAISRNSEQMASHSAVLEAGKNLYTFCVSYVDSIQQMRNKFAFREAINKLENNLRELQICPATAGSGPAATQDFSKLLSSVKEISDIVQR
Sequence of Bcr/Abl fusion protein (P11274 whole entry, further chain, the tested form may be a part): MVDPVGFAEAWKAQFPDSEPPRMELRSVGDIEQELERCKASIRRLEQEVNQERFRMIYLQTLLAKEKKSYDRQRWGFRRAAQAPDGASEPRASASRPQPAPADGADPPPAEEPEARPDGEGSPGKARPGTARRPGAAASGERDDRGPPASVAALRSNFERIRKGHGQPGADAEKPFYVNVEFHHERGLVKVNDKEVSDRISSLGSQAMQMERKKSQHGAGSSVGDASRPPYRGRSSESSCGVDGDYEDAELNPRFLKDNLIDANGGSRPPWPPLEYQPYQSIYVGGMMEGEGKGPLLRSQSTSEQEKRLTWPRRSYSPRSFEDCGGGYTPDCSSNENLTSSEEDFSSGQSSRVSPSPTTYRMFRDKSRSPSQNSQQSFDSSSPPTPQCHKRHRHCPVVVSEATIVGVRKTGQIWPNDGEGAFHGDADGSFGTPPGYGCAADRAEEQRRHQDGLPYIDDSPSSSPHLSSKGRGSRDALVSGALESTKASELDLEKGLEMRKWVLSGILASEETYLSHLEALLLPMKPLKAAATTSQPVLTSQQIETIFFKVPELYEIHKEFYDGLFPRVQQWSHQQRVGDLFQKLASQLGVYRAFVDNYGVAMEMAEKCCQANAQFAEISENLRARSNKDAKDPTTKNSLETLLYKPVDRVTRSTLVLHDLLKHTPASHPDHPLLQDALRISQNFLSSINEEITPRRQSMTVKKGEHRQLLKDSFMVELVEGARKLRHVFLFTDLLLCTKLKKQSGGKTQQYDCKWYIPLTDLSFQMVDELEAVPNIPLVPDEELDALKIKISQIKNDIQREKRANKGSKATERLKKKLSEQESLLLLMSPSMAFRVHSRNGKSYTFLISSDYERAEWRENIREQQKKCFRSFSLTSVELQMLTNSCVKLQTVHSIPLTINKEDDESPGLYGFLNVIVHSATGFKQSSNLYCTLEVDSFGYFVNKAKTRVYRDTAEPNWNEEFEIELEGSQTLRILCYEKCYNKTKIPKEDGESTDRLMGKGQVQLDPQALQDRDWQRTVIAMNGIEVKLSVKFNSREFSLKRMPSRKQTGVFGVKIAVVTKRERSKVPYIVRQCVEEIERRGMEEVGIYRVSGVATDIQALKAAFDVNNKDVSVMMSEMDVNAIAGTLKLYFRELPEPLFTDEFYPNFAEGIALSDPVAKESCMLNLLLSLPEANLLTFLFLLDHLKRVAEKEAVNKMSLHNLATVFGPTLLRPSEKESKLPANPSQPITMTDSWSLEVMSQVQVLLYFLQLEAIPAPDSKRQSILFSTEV

Compound | IC50 (Bcr/Abl fusion protein) [µM] | IC50 (K562) [µM]
O=C(c1ccc(-c2cc(Nc3ccc(C(F)(F)F)cc3)ncn2)cc1)N1CCN(C(=O)c2ccccc2F)CC1 | 78.6 | 283
CC(C)(C)c1ccc(Nc2cc(-c3ccc(C(=O)N4CCN(C(=O)c5ccccc5F)CC4)cc3)ncn2)cc1 | 354 | > 500
O=C(c1ccc(-c2cc(Nc3ccccc3F)ncn2)cc1)N1CCN(C(=O)c2ccccc2F)CC1 | 0.05 | 14.5
O=C(c1ccc(-c2cc(Nc3cccc(Br)c3)ncn2)cc1)N1CCN(C(=O)c2ccccc2F)CC1 | > 500 | > 500
CC(=O)c1cccc(Nc2cc(-c3ccc(C(=O)N4CCN(C(=O)c5ccccc5F)CC4)cc3)ncn2)c1 | 0.385 | –
O=C(c1ccc(-c2cc(Nc3ccc(Cl)cc3Cl)ncn2)cc1)N1CCN(C(=O)c2ccccc2F)CC1 | > 500 | > 500
O=C(c1ccc(-c2cc(Nc3ccccc3Cl)ncn2)cc1)N1CCN(C(=O)c2ccccc2F)CC1 | 141 | 80.7
O=C(c1ccc(-c2cc(Nc3ccc(F)c(F)c3)ncn2)cc1)N1CCN(C(=O)c2ccccc2F)CC1 | > 500 | > 500
COc1cccc(Nc2cc(-c3ccc(C(=O)N4CCN(C(=O)c5ccccc5F)CC4)cc3)ncn2)c1 | 16.1 | –
CC(C)c1cccc(Nc2cc(-c3ccc(C(=O)N4CCN(C(=O)c5ccccc5F)CC4)cc3)ncn2)c1 | > 500 | > 500
O=C(c1ccc(-c2cc(Nc3cccc(F)c3)ncn2)cc1)N1CCN(C(=O)c2ccccc2Cl)CC1 | 6.06 | –
O=C(c1ccc(-c2cc(Nc3ccccc3Cl)ncn2)cc1)N1CCN(C(=O)c2ccccc2Cl)CC1 | 0.07 | 21.4
O=C(c1ccc(-c2cc(Nc3ccc(F)cc3)ncn2)cc1)N1CCN(C(=O)c2cccc(C(F)(F)F)c2)CC1 | 1.44 | 86.9
COc1cccc(Nc2cc(-c3ccc(C(=O)N4CCN(C(=O)c5cccc(C(F)(F)F)c5)CC4)cc3)ncn2)c1 | 13.5 | 106
O=C(c1ccc(-c2cc(Nc3cccc(C(F)(F)F)c3)ncn2)cc1)N1CCN(C(=O)c2ccccc2F)CC1 | 0.872 | –
O=C(c1ccc(-c2cc(Nc3cccc(F)c3)ncn2)cc1)N1CCN(C(=O)c2ccccc2F)CC1 | 0.017 | 17.8
O=C(c1ccc(-c2cc(Nc3ccc(Br)cc3)ncn2)cc1)N1CCN(C(=O)c2ccccc2F)CC1 | – | 306
O=C(c1ccc(-c2cc(Nc3ccc(F)cc3)ncn2)cc1)N1CCN(C(=O)c2ccccc2F)CC1 | 277 | 363
Cc1ccc(Nc2cc(-c3ccc(C(=O)N4CCN(C(=O)c5ccccc5F)CC4)cc3)ncn2)cc1Cl | > 500 | > 500
O=C(c1ccc(-c2cc(Nc3ccc(Cl)c(Cl)c3)ncn2)cc1)N1CCN(C(=O)c2ccccc2F)CC1 | > 500 | > 500
O=C(c1ccc(-c2cc(Nc3cccc(Cl)c3)ncn2)cc1)N1CCN(C(=O)c2ccccc2F)CC1 | 91.8 | –
O=C(c1ccc(-c2cc(Nc3cc(C(F)(F)F)cc(C(F)(F)F)c3)ncn2)cc1)N1CCN(C(=O)c2ccccc2F)CC1 | 0.13 | 60.4
Cc1ccc(Nc2cc(-c3ccc(C(=O)N4CCN(C(=O)c5ccccc5F)CC4)cc3)ncn2)cc1 | – | > 500
COc1cccc(Nc2cc(-c3ccc(C(=O)N4CCN(C(=O)c5ccccc5Cl)CC4)cc3)ncn2)c1 | – | 102
CC(C)(C)c1ccc(Nc2cc(-c3ccc(C(=O)N4CCN(C(=O)c5ccccc5Cl)CC4)cc3)ncn2)cc1 | > 500 | –
O=C(c1ccc(-c2cc(Nc3cccc(C(F)(F)F)c3)ncn2)cc1)N1CCN(C(=O)c2cccc(C(F)(F)F)c2)CC1 | 0.563 | 25.9
O=C(c1ccc(-c2cc(Nc3ccc(Cl)cc3Cl)ncn2)cc1)N1CCN(C(=O)c2cccc(C(F)(F)F)c2)CC1 | 266 | 562
Cc1ccc(NC(=O)c2ccc(CN3CCN(C)CC3)cc2)cc1Nc1nccc(-c2cccnc2)n1 [IMATINIB] | – | 4.12
